Source: ChEMBL document CHEMBL1126731, “Structure-activity relationship studies with symmetric naphthalenesulfonic acid derivatives. Synthesis and influence of spacer and naphthalenesulfonic acid moiety on anti-HIV-1 activity” (J Med Chem, 1993)

What was measured:
MOLT-4 [1] = assay: Percentage inhibition of HIV-1-induced giant cell (syncytia) formation using MOLT-4 cell at 500 uM; assay type: functional; details: Homo sapiens
In short: (§1)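 MOLT-4 cells (5×10^4/well) were cocultured with an equal number of chronically infected MOLT-4/HTLV-III_B cells at various compound concentrations for 24 h. Cell clusters were then broken by gentle pipetting, and giant cells were counted under the microscope.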

MOLT-4 [2] = assay: Percentage inhibition of HIV-1-induced giant cell (syncytia) formation using MOLT-4 cell at 100 uM; assay type: functional; details: Homo sapiens; in short: as §1
MOLT-4 [3] = assay: Percentage inhibition of HIV-1-induced giant cell (syncytia) formation using MOLT-4 cell at 20 uM; assay type: functional; details: Homo sapiens; in short: as §1
MOLT-4 [4] = assay: Percentage inhibition of HIV-1-induced giant cell (syncytia) formation using MOLT-4 cell at 4 uM; assay type: functional; details: Homo sapiens; in short: as §1
MOLT-4 [5] = assay: Inhibition of HIV-1-induced giant cell (syncytia) formation using MOLT-4 cell; assay type: functional, cell-based; details: Homo sapiens; in short: as §1
MT4 [6] = assay: Cytotoxicity against HIV-1 in MT-4 cells was evaluated by using a clinical strain (HE); assay type: functional; details: Homo sapiens
In short: (§2)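 MT-4 cells were infected with the HIV-1 strain named in the line and cultured with the test compound for 4 days. Viable cells were then counted by the MTT method. EC50 is the 50% effective antiviral concentration and CC50 the 50% cytotoxic concentration, each the mean of at least two separate experiments.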

[7] = test system: Human immunodeficiency virus 1; assay: Cytotoxicity against HIV-1 (HTLV-IIIB) in MT-4 cells; assay type: functional; details: Human immunodeficiency virus 1, MT4; in short: as §2
MT4 [8] = assay: Antiviral activity against HIV-1 in MT-4 cells was evaluated by using a clinical strain (HE); assay type: functional, cell-based; details: Homo sapiens; in short: as §2
[9] = test system: Human immunodeficiency virus 1; assay: Antiviral activity against HIV-1 (HTLV-IIIB) in MT-4 cells; assay type: functional, organism-based; details: Human immunodeficiency virus 1, MT4; in short: as §2
MOLT-4 [10] = assay: Percentage inhibition of HIV-1-induced giant cell (syncytia) formation using MOLT-4 cell at 0.8 uM; assay type: functional; details: Homo sapiens; in short: as §1
[11] = test system: Human immunodeficiency virus 1; assay: Cytotoxic concentration against HIV-1 (HTLV-IIIB) in peripheral blood lymphocytes; assay type: functional
[12] = test system: Human immunodeficiency virus 1; assay: Antiviral concentration against HIV-1 (HTLV-IIIB) in peripheral blood lymphocytes; assay type: functional, organism-based

Structure (SMILES)	EC50 [9] [µM]	CC50 [7] [µM]	also measured
O=C(CCCCCC(=O)Nc1ccc(S(=O)(=O)O)c2cccc(S(=O)(=O)O)c12)Nc1ccc(S(=O)(=O)O)c2cccc(S(=O)(=O)O)c12	143	> 500	
O=C(CCC(=O)Nc1ccc(S(=O)(=O)O)c2ccccc12)Nc1ccc(S(=O)(=O)O)c2ccccc12	> 500	> 500	
Cc1cc(C)c(S(=O)(=O)Nc2cc(C(=O)O)c(O)c(S(=O)(=O)O)c2)c(C)c1S(=O)(=O)Nc1cc(C(=O)O)c(O)c(S(=O)(=O)O)c1	57	> 500	
Nc1ccc(S(=O)(=O)O)c2cccc(S(=O)(=O)O)c12	> 500	> 500	
Nc1ccc2cc(S(=O)(=O)O)cc(S(=O)(=O)O)c2c1	> 500	> 500	
O=C(CCCCCCCCCCC(=O)Nc1ccc(S(=O)(=O)O)c2cccc(S(=O)(=O)O)c12)Nc1ccc(S(=O)(=O)O)c2cccc(S(=O)(=O)O)c12	46	> 500	
O=C(CCCCCCCCC(=O)Nc1ccc(S(=O)(=O)O)c2cccc(S(=O)(=O)O)c12)Nc1ccc(S(=O)(=O)O)c2cccc(S(=O)(=O)O)c12	66.5	> 500	
O=C(CCCCCCC(=O)Nc1ccc(S(=O)(=O)O)c2cccc(S(=O)(=O)O)c12)Nc1ccc(S(=O)(=O)O)c2cccc(S(=O)(=O)O)c12	242	> 500	
O=C(CCCCCCCCC(=O)Nc1ccc(S(=O)(=O)O)c2ccccc12)Nc1ccc(S(=O)(=O)O)c2ccccc12	> 500	> 500	
O=C(CCCCCCC(=O)Nc1ccc(S(=O)(=O)O)c2ccccc12)Nc1ccc(S(=O)(=O)O)c2ccccc12	> 500	> 500	
O=C(O)c1cc(NS(=O)(=O)c2cccc3c(S(=O)(=O)Nc4cc(C(=O)O)c(O)c(S(=O)(=O)O)c4)cccc23)cc(S(=O)(=O)O)c1O	52.5	> 500	
O=S(=O)(O)c1cccc2ccc(OS(=O)(=O)c3cccc4c(S(=O)(=O)Oc5ccc6cccc(S(=O)(=O)O)c6c5)cccc34)cc12	> 55	144	
Nc1cc(S(=O)(=O)O)cc2cc(S(=O)(=O)O)cc(O)c12	> 529	> 529	
O=C(CCCCCCC(=O)Nc1cc(S(=O)(=O)O)cc2cc(S(=O)(=O)O)cc(O)c12)Nc1cc(S(=O)(=O)O)cc2cc(S(=O)(=O)O)cc(O)c12 [listing 2 of 2 here]			CC50 (MT4 [6]): > 100 µM; EC50 (MT4 [8]): 2.2 µM
O=C(CCCCCCCCC(=O)Nc1cc(S(=O)(=O)O)cc2cc(S(=O)(=O)O)cc(O)c12)Nc1cc(S(=O)(=O)O)cc2cc(S(=O)(=O)O)cc(O)c12 [listing 2 of 2 here]			CC50 (MT4 [6]): > 100 µM; EC50 (MT4 [8]): 3.9 µM
O=S(=O)(O)c1cc(S(=O)(=O)O)c2cc(O)ccc2c1	> 500	> 500	
Nc1ccc(S(=O)(=O)O)c2ccccc12	> 500	> 500	
Cc1ccc(C(=O)Nc2ccc(S(=O)(=O)O)c3cc(S(=O)(=O)O)cc(S(=O)(=O)O)c23)cc1NC(=O)c1cccc(NC(=O)Nc2cccc(C(=O)Nc3cc(C(=O)Nc4ccc(S(=O)(=O)O)c5cc(S(=O)(=O)O)cc(S(=O)(=O)O)c45)ccc3C)c2)c1 [SURAMIN]			CC50 (MT4 [6]): 47 µM; EC50 (MT4 [8]): 8 µM

Further lines, with some results ahead:

EC50 [9] [µM]	Structure (SMILES)	CC50 [7] [µM]	also measured
52.5	O=C(O)c1cc(NS(=O)(=O)c2ccc(-c3ccc(S(=O)(=O)Nc4cc(C(=O)O)c(O)c(S(=O)(=O)O)c4)cc3)cc2)cc(S(=O)(=O)O)c1O	247	inhibition at 500 µM (MOLT-4 [1]): 100%; inhibition at 100 µM (MOLT-4 [2]): 94%; inhibition at 20 µM (MOLT-4 [3]): 22%; inhibition at 4 µM (MOLT-4 [4]): 0%; IC50 (MOLT-4 [5]): 37 µM; CC50 (MT4 [6]): > 100 µM; EC50 (MT4 [8]): 7.5 µM; inhibition at 0.8 µM (MOLT-4 [10]): 3%
43	O=S(=O)(O)c1ccc2cc(OS(=O)(=O)c3ccc(-c4ccc(S(=O)(=O)Oc5cc6ccc(S(=O)(=O)O)cc6cc5S(=O)(=O)O)cc4)cc3)c(S(=O)(=O)O)cc2c1	> 500	
41	O=S(=O)(O)c1ccc2cc(NS(=O)(=O)c3ccc(-c4ccc(S(=O)(=O)Nc5cc6ccc(S(=O)(=O)O)cc6cc5S(=O)(=O)O)cc4)cc3)c(S(=O)(=O)O)cc2c1	> 500	
> 168	O=S(=O)(O)c1cc(S(=O)(=O)O)c2cc(OS(=O)(=O)c3cccc4c(S(=O)(=O)Oc5ccc6cc(S(=O)(=O)O)cc(S(=O)(=O)O)c6c5)cccc34)ccc2c1	> 500	
11	O=C(O)c1cc(NS(=O)(=O)c2cc(S(=O)(=O)Nc3cc(C(=O)O)c(O)c(S(=O)(=O)O)c3)cc(S(=O)(=O)Nc3cc(C(=O)O)c(O)c(S(=O)(=O)O)c3)c2)cc(S(=O)(=O)O)c1O	> 500	
40	O=S(=O)(O)c1cc(S(=O)(=O)O)c2cc(OS(=O)(=O)c3ccc(-c4ccc(S(=O)(=O)Oc5ccc6cc(S(=O)(=O)O)cc(S(=O)(=O)O)c6c5)cc4)cc3)ccc2c1	224	
2.9	O=C(CCCCCCC(=O)Nc1cc(S(=O)(=O)O)cc2cc(S(=O)(=O)O)cc(O)c12)Nc1cc(S(=O)(=O)O)cc2cc(S(=O)(=O)O)cc(O)c12 [listing 1 of 2 here]	360	CC50 [11]: 20 µM; EC50 [12]: 1.3 µM; inhibition at 500 µM (MOLT-4 [1]): 100%; inhibition at 100 µM (MOLT-4 [2]): 100%; inhibition at 20 µM (MOLT-4 [3]): 96%; inhibition at 4 µM (MOLT-4 [4]): 31%; IC50 (MOLT-4 [5]): 6.4 µM; inhibition at 0.8 µM (MOLT-4 [10]): 6%
44	O=C(CCCCCCCCCCC(=O)Nc1cc(S(=O)(=O)O)cc2cc(S(=O)(=O)O)cc(O)c12)Nc1cc(S(=O)(=O)O)cc2cc(S(=O)(=O)O)cc(O)c12	430	inhibition at 500 µM (MOLT-4 [1]): 100%; inhibition at 100 µM (MOLT-4 [2]): 100%; inhibition at 20 µM (MOLT-4 [3]): 40%; inhibition at 4 µM (MOLT-4 [4]): 11%; IC50 (MOLT-4 [5]): 26 µM; CC50 (MT4 [6]): > 100 µM; EC50 (MT4 [8]): 12.5 µM; inhibition at 0.8 µM (MOLT-4 [10]): 0%
8.3	O=S(=O)(O)c1cc(O)c2c(NS(=O)(=O)c3ccc(-c4ccc(S(=O)(=O)Nc5cc(S(=O)(=O)O)cc6cc(S(=O)(=O)O)cc(O)c56)cc4)cc3)cc(S(=O)(=O)O)cc2c1	320	CC50 [11]: 38 µM; EC50 [12]: 9.2 µM
14	O=S(=O)(O)c1cc(S(=O)(=O)O)c2cc(NS(=O)(=O)c3cccc4c(S(=O)(=O)Nc5ccc6cc(S(=O)(=O)O)cc(S(=O)(=O)O)c6c5)cccc34)ccc2c1	> 500	
29.5	O=S(=O)(O)c1cc(S(=O)(=O)O)c2cc(NS(=O)(=O)c3ccc(-c4ccc(S(=O)(=O)Nc5ccc6cc(S(=O)(=O)O)cc(S(=O)(=O)O)c6c5)cc4)cc3)ccc2c1	> 500	inhibition at 500 µM (MOLT-4 [1]): 100%; inhibition at 100 µM (MOLT-4 [2]): 100%; inhibition at 20 µM (MOLT-4 [3]): 34%; inhibition at 4 µM (MOLT-4 [4]): 21%; IC50 (MOLT-4 [5]): 29 µM; CC50 (MT4 [6]): > 100 µM; EC50 (MT4 [8]): 8.1 µM; inhibition at 0.8 µM (MOLT-4 [10]): 6%
> 197	O=C(Nc1ccc(S(=O)(=O)O)c2cccc(S(=O)(=O)O)c12)c1ccc(C(=O)Nc2ccc(S(=O)(=O)O)c3cccc(S(=O)(=O)O)c23)cc1	> 500	
3.9	O=C(CCCCCCCCC(=O)Nc1cc(S(=O)(=O)O)cc2cc(S(=O)(=O)O)cc(O)c12)Nc1cc(S(=O)(=O)O)cc2cc(S(=O)(=O)O)cc(O)c12 [listing 1 of 2 here]	> 100	inhibition at 500 µM (MOLT-4 [1]): 100%; inhibition at 100 µM (MOLT-4 [2]): 100%; inhibition at 20 µM (MOLT-4 [3]): 35%; inhibition at 4 µM (MOLT-4 [4]): 30%; IC50 (MOLT-4 [5]): 29 µM; inhibition at 0.8 µM (MOLT-4 [10]): 0%
> 100	O=S(=O)(O)c1cccc2ccc(OS(=O)(=O)c3ccc(-c4ccc(S(=O)(=O)Oc5ccc6cccc(S(=O)(=O)O)c6c5)cc4)cc3)cc12	100	
8.2	Cc1ccc(C(=O)Nc2ccc(S(=O)(=O)O)c3cc(S(=O)(=O)O)cc(S(=O)(=O)O)c23)cc1NC(=O)c1cccc(NC(=O)Nc2cccc(C(=O)Nc3cc(C(=O)Nc4ccc(S(=O)(=O)O)c5cc(S(=O)(=O)O)cc(S(=O)(=O)O)c45)ccc3C)c2)c1 [SURAMIN HEXASODIUM]	250	
